Reference: ChEMBL document CHEMBL1126262, “2-(Aminomethyl)chromans that inhibit iron-dependent lipid peroxidation and protect against central nervous system trauma and ischemia” (J Med Chem, 1992)
Several values for one entry are separate records, joined by “and”; a condition that tells them apart may be missing. Equal values may be shown once. Activity calls are given as the source filed them. No cut-off for these calls is given here.

Experiments:
[1] = organism: Rattus norvegicus; assay: Tested in vitro for the inhibition of iron-dependent lipid peroxidation against rat brain homogenates, by malondialdehyde (MDA) formation assay; format: functional
[2] = organism: Mus musculus; assay: Lowest effective dosage in Mouse Head Injury Assay.; format: functional
In short: (§1)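 Unanesthetized male CF-1 mice (17-20 g), concussive head injury from 50-g weight dropped 18 cm (~900 g-cm). Vehicle (0.05 N HCl or 0.5% Tween 80) or drug, 0.001-30.0 mg/kg, iv bolus within 5 min postinjury (oral where indicated). Blind grip-string test at 1 h; groups of 20-25 mice, vehicle plus four dose groups; Duncan's multiple range test.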

[3] = system: Mus musculus; assay: Tested in vivo for neuroprotectant activity against mouse head injury(MHI) model.; format: functional; in short: as §1
[4] = system: Mus musculus; assay: Tested in vivo for neuroprotectant activity against mouse head injury(MHI) model; IA = Inactive; format: functional, organism-based; in short: as §1
[5] = organism: Mus musculus; assay: Lowest effective dosage using in Mouse Head Injury Assay; format: functional; in short: as §1
[6] = system: Mus musculus; assay: Antagonistic activity against potassium cyanide induced cytotoxic hypoxia in male CF-1 mice at a dose of 10 mg/kg; format: organism-based; set-up: dose 10 mg/kg; settings: in vivo
[7] = system: Mus musculus; assay: Antagonistic activity against potassium cyanide induced cytotoxic hypoxia in male CF-1 mice at a dose of 20 mg/kg(p<0.05); format: organism-based; set-up: dose 20 mg/kg; settings: in vivo
[8] = system: Mus musculus; assay: Antagonistic activity against potassium cyanide induced cytotoxic hypoxia in male CF-1 mice at a dose of 10 mg/kg(p<0.05); format: organism-based; set-up: dose 10 mg/kg; settings: in vivo

Structure (SMILES)	IC50 ([1]; Rattus norvegicus, Brain) [nM]	Lowest effective dose [2] [mg/kg]	Grip score [3]	other results
Cc1c(C)c2c(c(C)c1O)CCC(C)(C(=O)NCCCc1ccccc1)O2 (centres undefined)	1000	–	–	–
COc1ccc(CCNC(=O)C2(C)CCc3c(C)c(O)c(C)c(C)c3O2)cc1OC (centres undefined)	4100	–	–	–
C[C@H]1C[C@@H]2[C@H]([C@@H](O)C[C@@]3(C)[C@H]2CC[C@]3(O)C(=O)COC(=O)CCC(=O)[O-])[C@@]2(C)C=CC(=O)C=C12.[Na+] [METHYLPREDNISOLONE SODIUM SUCCINATE]	–	15	13.5	–
Cc1c(C)c2c(c(C)c1O)CCC(C)(C(=O)N(C)CCc1ccccn1)O2 (centres undefined)	5400	–	–	–
COc1ccc(CNCC2(C)CCc3c(C)c(O)c(C)c(C)c3O2)cc1OC (centres undefined)	11000	–	–	–
Cc1c(C)c2c(c(C)c1O)CCC(C)(C(=O)Nc1ccccn1)O2 (centres undefined)	1800	0.01	14.4	–
Cc1c(C)c2c(c(C)c1O)CCC(C)(C(=O)N1CCNCC1)O2 (centres undefined)	10000	–	–	–
Cc1c(C)c2c(c(C)c1O)CCC(C)(C(=O)NCCCCc1ccccc1)O2 (centres undefined)	700	–	–	–
Cc1c(C)c2c(c(C)c1O)CCC(C)(C(=O)NCCc1ccccc1)O2 (centres undefined)	1300	–	–	–
Cc1c(C)c2c(c(C)c1O)CCC(C)(CC(=O)N1CCN(c3cc(N4CCCC4)nc(N4CCCC4)n3)CC1)O2 (centres undefined)	1300	–	–	Grip score [4]: inactive
Cc1c(C)c2c(c(C)c1O)CCC(C)(C(=O)N1CCN(c3cc(N4CCCC4)nc(N4CCCC4)n3)CC1)O2 (centres undefined)	500	–	17.5	Lowest effective dose [5]: 0.01 mg/kg; LD50 [6]: 99.3%; LD50 [7]: 115.2%
Cc1c(C)c2c(c(C)c1O)CCC(C)(C(=O)NCc1cccnc1)O2 (centres undefined)	47000	–	–	–
Cc1c(C)c2c(c(C)c1O)CCC(C)(CNCCCCc1ccccc1)O2 (centres undefined)	800	–	–	–
COc1ccc(CCNCC2(C)CCc3c(C)c(O)c(C)c(C)c3O2)cc1OC.Cl (centres undefined)	1000	0.01	8.4	–
Cc1c(C)c2c(c(C)c1O)CCC(C)(CNCCc1ccccc1)O2.O=C(O)C(=O)O (centres undefined)	900	1	8.7	–
Cc1c(C)c2c(c(C)c1O)CCC(C)(CNCCN(C)C)O2 (centres undefined)	1700	–	–	Grip score [4]: inactive
CC(=O)Oc1c(C)c(C)c2c(c1C)CCC(C)(C(=O)N1CCN(c3cc(N4CCCC4)nc(N4CCCC4)n3)CC1)O2 (centres undefined)	17000	–	–	–

Structure (SMILES)	IC50 ([1]; Rattus norvegicus, Brain) [nM]	Lowest effective dose [2] [mg/kg]	Grip score [3]	other results
Cc1c(C)c2c(c(C)c1O)CCC(C)(CN1CCN(c3cc(N4CCCC4)nc(N4CCCC4)n3)CC1)O2.Cl.Cl (stereo in doubt; 60)	–	0.001	11.5	IC50 [1]: 1100 nM
Cc1c(C)c2c(c(C)c1O)CCC(C)(CN1CCN(Cc3ccccc3)CC1)O2.Cl.Cl (centres undefined)	1000	0.01	13	LD50 [8]: 130%; LD50 [7]: 181.4%
Cc1c(C)c2c(c(C)c1O)CCC(C)(CNCCCc1ccccc1)O2 (centres undefined)	1000	–	–	–
Cc1c(C)c2c(c(C)c1O)CCC(C)(CN1CCN(c3cc(N4CCCC4)nc(N4CCCC4)n3)CC1)O2.Cl.Cl.O (centres undefined)	–	–	13.7 and 14.7	IC50 [1]: 600 nM; LD50 [8]: 114%; LD50 [7]: 134.2%
Cc1c(C)c2c(c(C)c1O)CC[C@@](C)(CCC[C@H](C)CCC[C@H](C)CCCC(C)C)O2 [ALPHA-TOCOPHEROL]	28000	–	–	–
COc1ccc(CNC(=O)C2(C)CCc3c(C)c(O)c(C)c(C)c3O2)cc1OC (centres undefined)	5500	–	–	–
COc1ccc(N2CCN(C(=O)C3(C)CCc4c(C)c(O)c(C)c(C)c4O3)CC2)cc1 (centres undefined)	700	–	–	–
CC(=O)Oc1c(C)c(C)c2c(c1C)CCC(C)(CN1CCN(c3cc(N4CCCC4)nc(N4CCCC4)n3)CC1)O2 (centres undefined)	1500	1	9.2	–
Cc1c(C)c2c(c(C)c1O)CCC(C)(C(=O)Nc1ccncc1)O2 (centres undefined)	2300	0.01	11.5	–
CCN(CC)c1ccc(N2CCN(C(=O)C3(C)CCc4c(C)c(O)c(C)c(C)c4O3)CC2)nc1N(CC)CC (centres undefined)	200	–	–	Grip score [4]: inactive
C[C@@H]1C[C@H]2[C@@H]3CCC4=CC(=O)C=C[C@]4(C)C3=CC[C@]2(C)[C@H]1C(=O)CN1CCN(c2cc(N3CCCC3)nc(N3CCCC3)n2)CC1 [TIRILAZAD]	–	0.003	14.5	LD50 [6]: 103.6%; LD50 [7]: 128.4%
Cc1c(C)c2c(c(C)c1O)CCC(C)(CN1CCN(c3cc(N4CCCC4)nc(N4CCCC4)n3)CC1)O2.Cl.Cl (stereo in doubt; 59)	–	–	14.4	IC50 [1]: 1500 nM
Cc1c(C)c2c(c(C)c1O)CCC(C)(C(=O)NCCc1ccccn1)O2 (centres undefined)	11000	–	–	–
Cc1c(C)c2c(c(C)c1O)CCC(C)(C(=O)N1CCCC1)O2 (centres undefined)	10000	–	–	–
Cc1c(C)c2c(c(C)c1O)CCC(C)(C(=O)O)O2 (centres undefined) [TROLOX]	43000	–	–	–
Cc1c(C)c2c(c(C)c1O)CCC(C)(C(=O)NCCN(C)C)O2 (centres undefined)	8700	–	–	Grip score [4]: inactive

More lines, main results first:

IC50 ([1]; Rattus norvegicus, Brain) [nM]	Structure (SMILES)	Lowest effective dose [2] [mg/kg]	Grip score [3]	other results
23000	Cc1c(C)c2c(c(C)c1O)CCC(C)(CNCCc1ccccn1)O2 (centres undefined)	–	–	–
12000	CCNc1cccnc1N1CCN(C(=O)C2(C)CCc3c(C)c(O)c(C)c(C)c3O2)CC1 (centres undefined)	–	–	–
1000	COc1ccccc1N1CCN(CC2(C)CCc3c(C)c(O)c(C)c(C)c3O2)CC1 (centres undefined)	–	–	Grip score [4]: inactive
800	Cc1c(C)c2c(c(C)c1O)CCC(C)(C(=O)N1CCN(c3ccc(Cl)cc3)CC1)O2 (centres undefined)	–	–	–
1000	Cc1c(C)c2c(c(C)c1O)CCC(C)(CN1CCN(c3ccccn3)CC1)O2.Cl.O (centres undefined)	0.01	10.7	–
48000	Cc1c(C)c2c(c(C)c1O)CCC(C)(CNCc1cccnc1)O2 (centres undefined)	–	–	–
1000	Cc1c(C)c2c(c(C)c1O)CCC(C)(C(=O)N1CCN(Cc3ccccc3)CC1)O2 (centres undefined)	–	–	–
177000	Cc1c(C)c2c(c(C)c1O)CCC(C)(CN(C)CCc1ccccn1)O2 (centres undefined)	–	–	–
1400	Cc1c(C)c2c(c(C)c1O)CCC(C)(CN1CCCC1)O2 (centres undefined)	–	–	–
1000	Cc1c(C)c2c(c(C)c1O)CCC(C)(CN1CCNCC1)O2 (centres undefined)	–	–	–
200	Cc1c(C)c2c(c(C)c1O)CCC(C)(CNc1ccccn1)O2 (centres undefined)	0.01	12.3	–
16000	Cc1c(C)c2c(c(C)c1O)CCC(C)(CNc1ccncc1)O2 (centres undefined)	–	–	–
23000	Cc1c(C)c2c(c(C)c1O)CCC(C)(C(=O)N1CCN(c3ncccn3)CC1)O2 (centres undefined)	1	12	–
900	Cc1c(C)c2c(c(C)c1O)CCC(C)(CN1CCN(c3ccc(Cl)cc3)CC1)O2 (centres undefined)	–	–	–
1000	CCN(CC)c1ccc(N2CCN(CC3(C)CCc4c(C)c(O)c(C)c(C)c4O3)CC2)nc1N(CC)CC.Cl.O (centres undefined)	0.01	11.9	–
1000	Cc1c(C)c2c(c(C)c1O)CCC(C)(CN1CCN(c3ncccn3)CC1)O2 (centres undefined)	0.01	10.3	–
15000	COc1ccccc1N1CCN(C(=O)C2(C)CCc3c(C)c(O)c(C)c(C)c3O2)CC1 (centres undefined)	0.01	12.8	–
1000	CCNc1cccnc1N1CCN(CC2(C)CCc3c(C)c(O)c(C)c(C)c3O2)CC1.Cl.O (centres undefined)	0.01	10.4 and 11.9	–
1000	Cc1c(C)c2c(c(C)c1O)CCC(C)(C(=O)N1CCN(c3ccccn3)CC1)O2 (centres undefined)	0.01	8.2	–
1300	Cc1c(C)c2c(c(C)c1O)CCC(C)(CCN1CCN(c3cc(N4CCCC4)nc(N4CCCC4)n3)CC1)O2 (centres undefined)	–	–	Grip score [4]: inactive
200	COc1ccc(N2CCN(CC3(C)CCc4c(C)c(O)c(C)c(C)c4O3)CC2)cc1 (centres undefined)	–	–	–
